Data: ChEMBL document CHEMBL4004831, “Naphthalene diimide-polyamine hybrids as antiproliferative agents: Focus on the architecture of the polyamine chains” (Eur J Med Chem, 2017)
Blank lines part the entries; values can stand above or below the compound they belong to.

What was measured:
MDA-MB-435 = test: Growth inhibition of human MDA-MB-435 cells incubated for 48 hrs by sulforhodamine B assay; assay type: functional; conditions: MDA-MB-435, 48 h
SNB-75 = test: Growth inhibition of human SNB75 cells incubated for 48 hrs by sulforhodamine B assay; assay type: functional; conditions: SNB-75, 48 h
SK-OV-3 = test: Growth inhibition of human SKOV3 cells incubated for 48 hrs by sulforhodamine B assay; assay type: functional; conditions: SK-OV-3, 48 h
A549 = test: Growth inhibition of human A549/ATCC cells incubated for 48 hrs by sulforhodamine B assay; assay type: functional; conditions: A549, 48 h
SF-268 = test: Growth inhibition of human SF268 cells incubated for 48 hrs by sulforhodamine B assay; assay type: functional; conditions: SF-268, 48 h
COLO 205 = test: Growth inhibition of human COLO205 cells incubated for 48 hrs by sulforhodamine B assay; assay type: functional; conditions: COLO 205, 48 h
KM12 = test: Growth inhibition of human KM12 cells incubated for 48 hrs by sulforhodamine B assay; assay type: functional; conditions: KM12, 48 h
Malme-3M = test: Growth inhibition of human MALME-3M cells incubated for 48 hrs by sulforhodamine B assay; assay type: functional
T47D = test: Growth inhibition of human T47D cells incubated for 48 hrs by sulforhodamine B assay; assay type: functional
NCI-H23 = test: Growth inhibition of human NCI-H23 cells incubated for 48 hrs by sulforhodamine B assay; assay type: functional; conditions: NCI-H23, 48 h
[1] = Stabilization of 5'Dabcyl/3'FAM labeled duplex DNA (unknown origin) assessed as increase in melting temperature at 2.5 uM pretreated for 5 mins at 30 degreeC followed by 5 mins incubation at 95 degreeC by fluorescence assay
Method in brief: (§1)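 FRET melting in LiP buffer (10 mM LiOH, 50 mM KCl, pH 7.0 with H3PO4), ex 488 nm, em 520 nm. Samples were held 5 min at 30 °C, heated at 1 °C/min to 95 °C, held 5 min, then re-annealed. Tm came from first derivatives; ΔTm = shift with ligand at 2.5; at least three runs.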

OVCAR-5 = test: Growth inhibition of human OVCAR5 cells incubated for 48 hrs by sulforhodamine B assay; assay type: functional; conditions: OVCAR-5, 48 h
MCF7 = test: Growth inhibition of human MCF7 cells incubated for 48 hrs by sulforhodamine B assay; assay type: functional; conditions: MCF7, 48 h
CAKI-1 = test: Growth inhibition of human Caki1 cells incubated for 48 hrs by sulforhodamine B assay; assay type: functional; conditions: CAKI-1, 48 h
IGROV-1 = test: Growth inhibition of human IGROV1 cells incubated for 48 hrs by sulforhodamine B assay; assay type: functional; conditions: IGROV-1, 48 h
786-0 = test: Growth inhibition of human 786-0 cells incubated for 48 hrs by sulforhodamine B assay; assay type: functional; conditions: 786-0, 48 h
RPMI-8226 = test: Growth inhibition of human RPMI8226 cells incubated for 48 hrs by sulforhodamine B assay; assay type: functional; conditions: RPMI-8226, 48 h
MOLT-4 = test: Growth inhibition of human MOLT4 cells incubated for 48 hrs by sulforhodamine B assay; assay type: functional; conditions: MOLT-4, 48 h
CCRF-CEM = test: Growth inhibition of human CCRF-CEM cells incubated for 48 hrs by sulforhodamine B assay; assay type: functional
MDA-MB-468 = test: Growth inhibition of human MDA-MB-468 cells incubated for 48 hrs by sulforhodamine B assay; assay type: functional; conditions: MDA-MB-468, 48 h
SF-539 = test: Growth inhibition of human SF539 cells incubated for 48 hrs by sulforhodamine B assay; assay type: functional; conditions: SF-539, 48 h
OVCAR-8 = test: Growth inhibition of human OVCAR8 cells incubated for 48 hrs by sulforhodamine B assay; assay type: functional; conditions: OVCAR-8, 48 h
OVCAR-4 = test: Growth inhibition of human OVCAR4 cells incubated for 48 hrs by sulforhodamine B assay; assay type: functional; conditions: OVCAR-4, 48 h
K562 = test: Growth inhibition of human K562 cells incubated for 48 hrs by sulforhodamine B assay; assay type: functional; conditions: K562, 48 h
NCI-H522 = test: Growth inhibition of human NCI-H522 cells incubated for 48 hrs by sulforhodamine B assay; assay type: functional; conditions: NCI-H522, 48 h
PC-3 = test: Growth inhibition of human PC3 cells incubated for 48 hrs by sulforhodamine B assay; assay type: functional; conditions: PC-3, 48 h
SK-MEL-2 = test: Growth inhibition of human SK-MEL-2 cells incubated for 48 hrs by sulforhodamine B assay; assay type: functional; conditions: SK-MEL-2, 48 h
BT-549 = test: Growth inhibition of human BT549 cells incubated for 48 hrs by sulforhodamine B assay; assay type: functional; conditions: BT-549, 48 h
HCT-15 = test: Growth inhibition of human HCT15 cells incubated for 48 hrs by sulforhodamine B assay; assay type: functional; conditions: HCT-15, 48 h
SK-MEL-28 = test: Growth inhibition of human SK-MEL-28 cells incubated for 48 hrs by sulforhodamine B assay; assay type: functional; conditions: SK-MEL-28, 48 h
HCT-116 = test: Growth inhibition of human HCT116 cells incubated for 48 hrs by sulforhodamine B assay; assay type: functional; conditions: HCT-116, 48 h
SN12C = test: Growth inhibition of human SN12C cells incubated for 48 hrs by sulforhodamine B assay; assay type: functional
U-251 = test: Growth inhibition of human U251 cells incubated for 48 hrs by sulforhodamine B assay; assay type: functional; conditions: U-251, 48 h
NCI-H460 = test: Growth inhibition of human NCI-H460 cells incubated for 48 hrs by sulforhodamine B assay; assay type: functional; conditions: NCI-H460, 48 h
Hs-578T = test: Growth inhibition of human Hs 578T cells incubated for 48 hrs by sulforhodamine B assay; assay type: functional
LOX IMVI = test: Growth inhibition of human LOXIMVI cells incubated for 48 hrs by sulforhodamine B assay; assay type: functional
Homo sapiens = species: Homo sapiens; test: Stabilization of 5'Dabcyl/3'FAM labeled human telomeric sequence G-quadruplex DNA assessed as increase in melting temperature at 2.5 uM pretreated for 5 mins at 30 degreeC followed by 5 mins incubation at 95 degreeC by fluorescence assay; method in brief: as §1
NCI-H226 = test: Growth inhibition of human NCI-H226 cells incubated for 48 hrs by sulforhodamine B assay; assay type: functional; conditions: NCI-H226, 48 h
M14 = test: Growth inhibition of human M14 cells incubated for 48 hrs by sulforhodamine B assay; assay type: functional; conditions: M14, 48 h
A498 = test: Growth inhibition of human A498 cells incubated for 48 hrs by sulforhodamine B assay; assay type: functional; conditions: A498, 48 h
SF-295 = test: Growth inhibition of human SF295 cells incubated for 48 hrs by sulforhodamine B assay; assay type: functional; conditions: SF-295, 48 h
HL-60 = test: Growth inhibition of human HL60 cells incubated for 48 hrs by sulforhodamine B assay; assay type: functional; conditions: HL-60, 48 h
SK-MEL-5 = test: Growth inhibition of human SK-MEL-5 cells incubated for 48 hrs by sulforhodamine B assay; assay type: functional; conditions: SK-MEL-5, 48 h
DU-145 = test: Growth inhibition of human DU145 cells incubated for 48 hrs by sulforhodamine B assay; assay type: functional; conditions: DU-145, 48 h

GI50 (MDA-MB-435): 184 nM
GI50 (SK-OV-3): 290 nM
GI50 (A549): 258 nM
GI50 (COLO 205): 110 nM
GI50 (T47D): 215 nM
GI50 (NCI-H23): 193 nM
ΔTm [1]: 12.2 °C
GI50 (OVCAR-5): 944 nM
GI50 (MCF7): 185 nM
GI50 (786-0): 616 nM
GI50 (RPMI-8226): 394 nM
GI50 (MOLT-4): 302 nM
GI50 (CCRF-CEM): 275 nM
GI50 (MDA-MB-468): 85 nM
GI50 (OVCAR-8): 231 nM
GI50 (OVCAR-4): 155 nM
GI50 (K562): 281 nM
GI50 (NCI-H522): 172 nM
GI50 (PC-3): 230 nM
GI50 (SK-MEL-2): 223 nM
GI50 (BT-549): 1180 nM
GI50 (HCT-15): 165 nM
GI50 (SK-MEL-28): 313 nM
GI50 (HCT-116): 185 nM
GI50 (U-251): 173 nM
GI50 (NCI-H460): 313 nM
ΔTm (Homo sapiens): 29 °C
GI50 (NCI-H226): 808 nM
GI50 (HL-60): 216 nM
GI50 (SK-MEL-5): 153 nM
GI50 (DU-145): 853 nM
Compound: COc1ccccc1CNCCCN1C(=O)c2ccc3c4c(ccc(c24)C1=O)C(=O)N(CCCNCCCCN)C3=O
GI50 (SNB-75): 304 nM
GI50 (SF-268): 268 nM
GI50 (KM12): 324 nM
GI50 (Malme-3M): 174 nM
GI50 (CAKI-1): 198 nM
GI50 (IGROV-1): 179 nM
GI50 (SF-539): 280 nM
GI50 (SN12C): 280 nM
GI50 (Hs-578T): 1120 nM
GI50 (LOX IMVI): 188 nM
GI50 (M14): 343 nM
GI50 (A498): 619 nM
GI50 (SF-295): 448 nM

GI50 (MDA-MB-435): 795 nM
GI50 (SK-OV-3): 6190 nM
GI50 (A549): 3450 nM
GI50 (COLO 205): 1380 nM
GI50 (T47D): 342 nM
GI50 (NCI-H23): 2990 nM
ΔTm [1]: 17.1 °C
GI50 (OVCAR-5): 5350 nM
GI50 (MCF7): 2770 nM
GI50 (786-0): 3360 nM
GI50 (RPMI-8226): 3000 nM
GI50 (MOLT-4): 5210 nM
GI50 (CCRF-CEM): 2770 nM
GI50 (MDA-MB-468): 1890 nM
GI50 (OVCAR-8): 2890 nM
GI50 (OVCAR-4): 1700 nM
GI50 (K562): 2780 nM
GI50 (NCI-H522): 5620 nM
GI50 (PC-3): 7450 nM
GI50 (SK-MEL-2): 4460 nM
GI50 (BT-549): 3400 nM
GI50 (HCT-15): 4270 nM
GI50 (SK-MEL-28): 1400 nM
GI50 (HCT-116): 2040 nM
GI50 (U-251): 3240 nM
GI50 (NCI-H460): 2530 nM
ΔTm (Homo sapiens): 26.1 °C
GI50 (NCI-H226): 2170 nM
GI50 (HL-60): 3680 nM
GI50 (SK-MEL-5): 813 nM
GI50 (DU-145): 5090 nM
Compound: CNCCCNCCCCNCCCN1C(=O)c2ccc3c4c(ccc(c24)C1=O)C(=O)N(CCCNCc1ccccc1OC)C3=O
GI50 (SNB-75): 1050 nM
GI50 (SF-268): 3510 nM
GI50 (KM12): 2750 nM
GI50 (Malme-3M): 939 nM
GI50 (CAKI-1): 2250 nM
GI50 (IGROV-1): 3020 nM
GI50 (SF-539): 2040 nM
GI50 (SN12C): 2950 nM
GI50 (Hs-578T): 2900 nM
GI50 (LOX IMVI): 3030 nM
GI50 (M14): 2630 nM
GI50 (A498): 1780 nM
GI50 (SF-295): 1330 nM

GI50 (MDA-MB-435): 1070 nM
GI50 (SK-OV-3): 2950 nM
GI50 (A549): 577 nM
GI50 (COLO 205): 498 nM
GI50 (T47D): 1250 nM
GI50 (NCI-H23): 1260 nM
ΔTm [1]: 9.5 °C
GI50 (OVCAR-5): 1250 nM
GI50 (MCF7): 512 nM
GI50 (786-0): 1270 nM
GI50 (RPMI-8226): 1640 nM
GI50 (MOLT-4): 534 nM
GI50 (CCRF-CEM): 465 nM
GI50 (MDA-MB-468): 1000 nM
GI50 (OVCAR-8): 797 nM
GI50 (OVCAR-4): 641 nM
GI50 (K562): 408 nM
GI50 (NCI-H522): 1230 nM
GI50 (PC-3): 1600 nM
GI50 (SK-MEL-2): 1750 nM
GI50 (BT-549): 5030 nM
GI50 (HCT-15): 2360 nM
GI50 (SK-MEL-28): 1010 nM
GI50 (HCT-116): 270 nM
GI50 (U-251): 1610 nM
GI50 (NCI-H460): 429 nM
ΔTm (Homo sapiens): 18 °C
GI50 (NCI-H226): 1420 nM
GI50 (HL-60): 2000 nM
GI50 (SK-MEL-5): 1100 nM
GI50 (DU-145): 1050 nM
Compound: CNCCCNCCCN1C(=O)c2ccc3c4c(ccc(c24)C1=O)C(=O)N(CCCNCc1ccccc1OC)C3=O
GI50 (SNB-75): 1110 nM
GI50 (SF-268): 1030 nM
GI50 (KM12): 1180 nM
GI50 (Malme-3M): 633 nM
GI50 (IGROV-1): 1450 nM
GI50 (SF-539): 782 nM
GI50 (SN12C): 1460 nM
GI50 (Hs-578T): 3020 nM
GI50 (LOX IMVI): 1520 nM
GI50 (M14): 1320 nM
GI50 (A498): 1540 nM
GI50 (SF-295): 894 nM
